# Source: ChEMBL document CHEMBL3525903 (Drug Metab Dispos, 2013)
# How the values were obtained:
# Type in all cases: ADME, cell-based
# [1] = biological target: T1, Broad substrate specificity ATP-binding cassette transporter ABCG2 (Homo sapiens, UniProt Q9UNQ0); assay: Inhibition of human BCRP expressed in MDCK2 cells assessed as reduction of [3H]E-sul substrate transport up to 100 uM by liquid scintillation counting; conditions: mdck-ii
# T1 sequence (Q9UNQ0 whole entry): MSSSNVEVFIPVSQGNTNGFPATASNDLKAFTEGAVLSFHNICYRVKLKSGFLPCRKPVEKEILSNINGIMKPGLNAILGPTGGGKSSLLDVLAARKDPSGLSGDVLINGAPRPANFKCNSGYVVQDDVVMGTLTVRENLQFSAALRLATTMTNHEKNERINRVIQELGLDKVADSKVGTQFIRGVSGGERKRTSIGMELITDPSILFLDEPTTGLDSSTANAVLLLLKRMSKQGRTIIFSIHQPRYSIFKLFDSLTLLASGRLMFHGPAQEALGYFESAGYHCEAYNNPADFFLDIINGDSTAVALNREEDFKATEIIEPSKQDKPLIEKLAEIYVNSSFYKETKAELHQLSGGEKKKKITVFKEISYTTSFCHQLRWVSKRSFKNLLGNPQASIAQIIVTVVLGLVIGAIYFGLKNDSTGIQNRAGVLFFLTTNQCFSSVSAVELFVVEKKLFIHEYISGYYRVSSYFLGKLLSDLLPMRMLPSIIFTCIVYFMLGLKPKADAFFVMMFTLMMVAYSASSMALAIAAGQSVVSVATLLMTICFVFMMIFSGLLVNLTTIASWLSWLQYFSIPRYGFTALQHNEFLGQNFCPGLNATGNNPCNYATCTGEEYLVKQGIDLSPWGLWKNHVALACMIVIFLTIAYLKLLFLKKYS
# In short: (§1)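 Membrane vesicles made from MDCKII cells expressing BCRP or MRP2, and from parental cells (1 μg/μL protein). Run in Tris-sucrose buffer, pH 7.4, with 10 mM MgCl2, creatine phosphokinase and ATP, or AMP as control. Substrates: 0.035 μM [3H]E-sul for BCRP, 2 min; 0.033 μM [3H]E217βG for MRP2, 5 min; both at 37 °C. Stopped ice-cold, filtered, and counted by scintillation.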
# [2] = Maximal inhibition of human P-glycoprotein expressed in pig LLC-PK1 cells assessed as reduction of [3H]digoxin substrate transport at 100 uM by liquid scintillation counting; conditions: llc-pk1, 100 µM
# In short: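 P-gp-expressing and parental LLC-PK1 monolayers were grown on transwell inserts for 6–7 days to confluence and switched to serum-free M199 1 h before assay. [3H]digoxin was given apical-to-basal or basal-to-apical, with inhibitor in both chambers, at 37 °C, solvent ≤0.5%. Receiver samples were scintillation-counted and Papp taken from the linear phase. Results are % of control BtoA transport, mean ± S.D., n≥3.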
# [3] = biological target: T2, Solute carrier organic anion transporter family member 1B1 (Homo sapiens, UniProt Q9Y6L6); assay: Inhibition of OATP1B1 (unknown origin) expressed in HEK293 cells assessed as reduction of [3H]E217betaG substrate uptake by liquid scintillation counting
# T2 sequence (Q9Y6L6 whole entry): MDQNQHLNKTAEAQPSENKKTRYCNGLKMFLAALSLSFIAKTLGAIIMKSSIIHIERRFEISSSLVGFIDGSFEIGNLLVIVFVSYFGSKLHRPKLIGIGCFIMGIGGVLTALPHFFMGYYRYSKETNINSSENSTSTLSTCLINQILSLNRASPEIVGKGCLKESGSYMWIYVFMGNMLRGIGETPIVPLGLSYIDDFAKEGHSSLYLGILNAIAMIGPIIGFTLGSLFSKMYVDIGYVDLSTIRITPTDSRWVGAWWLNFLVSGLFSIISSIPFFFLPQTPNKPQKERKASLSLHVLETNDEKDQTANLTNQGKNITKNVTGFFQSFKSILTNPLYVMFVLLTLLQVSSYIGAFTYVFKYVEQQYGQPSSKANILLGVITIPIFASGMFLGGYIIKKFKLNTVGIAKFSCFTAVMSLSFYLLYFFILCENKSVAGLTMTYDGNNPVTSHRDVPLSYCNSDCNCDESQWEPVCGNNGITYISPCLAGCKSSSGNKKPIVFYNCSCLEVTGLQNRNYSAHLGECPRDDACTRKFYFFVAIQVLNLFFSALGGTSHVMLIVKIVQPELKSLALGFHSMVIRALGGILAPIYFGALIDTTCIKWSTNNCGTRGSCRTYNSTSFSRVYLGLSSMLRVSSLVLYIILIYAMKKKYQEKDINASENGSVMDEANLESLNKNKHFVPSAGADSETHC
# [4] = biological target: ATP-binding cassette sub-family C member 2 (Homo sapiens, UniProt Q92887); assay: Inhibition of human MRP2 expressed in MDCK2 cells assessed as reduction of [3H]E217betaG substrate transport up to 100 uM by liquid scintillation counting; conditions: mdck-ii; in short: as §1
# Sequence of ATP-binding cassette sub-family C member 2 (Q92887 whole entry): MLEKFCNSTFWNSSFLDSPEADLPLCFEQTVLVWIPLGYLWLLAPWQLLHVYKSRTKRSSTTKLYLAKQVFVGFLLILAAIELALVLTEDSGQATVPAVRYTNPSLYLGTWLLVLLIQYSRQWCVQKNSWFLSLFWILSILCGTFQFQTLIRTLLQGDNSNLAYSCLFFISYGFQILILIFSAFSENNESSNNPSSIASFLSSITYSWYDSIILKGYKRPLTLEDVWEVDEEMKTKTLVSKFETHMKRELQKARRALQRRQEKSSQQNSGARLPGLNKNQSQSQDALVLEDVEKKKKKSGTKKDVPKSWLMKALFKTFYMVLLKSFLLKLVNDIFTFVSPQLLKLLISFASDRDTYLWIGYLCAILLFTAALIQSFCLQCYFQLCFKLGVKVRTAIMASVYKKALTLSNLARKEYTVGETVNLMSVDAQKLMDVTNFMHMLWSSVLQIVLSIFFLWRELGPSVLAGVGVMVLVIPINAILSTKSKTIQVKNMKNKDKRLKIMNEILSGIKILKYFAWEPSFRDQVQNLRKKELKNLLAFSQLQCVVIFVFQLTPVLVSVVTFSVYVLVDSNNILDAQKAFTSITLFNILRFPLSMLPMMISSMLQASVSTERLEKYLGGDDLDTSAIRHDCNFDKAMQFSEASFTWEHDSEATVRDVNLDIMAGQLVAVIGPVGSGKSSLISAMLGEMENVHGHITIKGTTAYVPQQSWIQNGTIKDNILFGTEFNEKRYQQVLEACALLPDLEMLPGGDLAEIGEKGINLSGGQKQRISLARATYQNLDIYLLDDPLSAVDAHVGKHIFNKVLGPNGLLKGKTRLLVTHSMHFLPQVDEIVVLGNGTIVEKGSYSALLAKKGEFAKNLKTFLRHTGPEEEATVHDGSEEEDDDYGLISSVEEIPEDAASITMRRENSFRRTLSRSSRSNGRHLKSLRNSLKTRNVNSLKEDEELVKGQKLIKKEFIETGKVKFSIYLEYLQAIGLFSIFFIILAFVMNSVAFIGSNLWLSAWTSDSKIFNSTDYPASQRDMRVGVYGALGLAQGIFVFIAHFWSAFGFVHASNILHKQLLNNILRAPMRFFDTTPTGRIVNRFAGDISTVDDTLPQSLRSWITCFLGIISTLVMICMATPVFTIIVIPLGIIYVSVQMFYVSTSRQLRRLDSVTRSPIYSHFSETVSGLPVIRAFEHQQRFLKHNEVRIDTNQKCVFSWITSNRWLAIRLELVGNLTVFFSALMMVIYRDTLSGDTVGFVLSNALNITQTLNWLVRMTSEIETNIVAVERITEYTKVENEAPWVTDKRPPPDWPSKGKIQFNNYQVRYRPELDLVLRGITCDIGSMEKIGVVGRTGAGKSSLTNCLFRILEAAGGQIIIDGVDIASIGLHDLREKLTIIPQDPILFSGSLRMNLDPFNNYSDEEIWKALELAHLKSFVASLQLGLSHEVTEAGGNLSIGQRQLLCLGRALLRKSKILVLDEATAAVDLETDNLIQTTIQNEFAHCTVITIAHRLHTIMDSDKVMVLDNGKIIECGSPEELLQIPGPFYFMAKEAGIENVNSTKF
# P-glycoprotein [5] = assay: Permeability assessed as human P-glycoprotein-mediated transport of apical to basolateral side in pig LLC-PK1 cells by measuring nontransporter-related passive membrane permeability by Transwell experiment/liquid scintillation counting; conditions: read-out: permeability
# P-glycoprotein [6] = assay: Permeability assessed as human P-glycoprotein-mediated transport across apical to basolateral side expressed in pig LLC-PK1 cells at 2 uM by liquid scintillation counting
smiles,measurement,setting,value
CC#CCn1c(N2CCC[C@@H](N)C2)nc2c1c(=O)n(Cc1nc(C)c3ccccc3n1)c(=O)n2C [LINAGLIPTIN],inhibition (INH),[1],24.7%
same,inhibition (INH),[2],Active
same,IC50,[3],> 100 µM
same,inhibition (INH),[4],Not Active
same,Papp A→B,P-glycoprotein [5],273 nm/s
same,Papp A→B at 2 µM,P-glycoprotein [6],42.1 nm/s
